From ChEMBL document CHEMBL1687750, “Nonclinical pharmacokinetics of oseltamivir and oseltamivir carboxylate in the central nervous system” (Antimicrob Agents Chemother, 2009)

Legend:
[1] = tested on: Cerebrospinal fluid; test: AUC (0 to 8 hrs) after po dose in perfused Sprague-Dawley rat cerebrospinal fluid at 1000 mg/kg; details: in vivo
[2] = Cmax in perfused Sprague-Dawley rat plasma at 1000 mg/kg, po; type: ADME, organism-based; parameters: dose 1000 mg/kg, route oral
Summary of the method: (§1)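 Oseltamivir phosphate was given by oral gavage at 1,000 mg/kg free base. Sampling was at 1, 2, 4, 6 and 8 h, with 4 rats per time point, under terminal isoflurane. Blood was taken by cardiac puncture and CSF from the cisterna magna. Brains were perfused transcardially with saline before homogenization. Samples were quantified by LC-MS/MS, with noncompartmental analysis of pooled composite data giving AUC0-8 h and concentration ratios.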

[3] = tested on: Cerebrospinal fluid; test: AUC (0 to 8 hrs) after iv dose in non-perfused Sprague-Dawley rat cerebrospinal fluid at 30 mg/kg; details: in vivo
[4] = tested on: Brain; test: AUC (0 to 8 hrs) after iv dose in perfused Sprague-Dawley rat brain at 30 mg/kg; details: in vivo
[5] = tested on: Brain; test: AUC (0 to 8 hrs) after iv dose in non-perfused Sprague-Dawley rat brain at 30 mg/kg; details: in vivo
[6] = Terminal half life in perfused Sprague-Dawley rat brain at 30 mg/kg, iv; type: ADME, organism-based; parameters: dose 30 mg/kg, route intravenous; details: read-out: beta t1/2 (converted)
Summary of the method: (§2)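 Nonfasted Sprague-Dawley rats given 30 mg/kg i.v. in 0.9% NaCl pH 4.0 by tail vein over 20–30 s. Terminal sampling under isoflurane at 5 min, 0.25, 0.5, 1, 2, 4 and 8 h (4–5 rats/time): plasma, CSF, and brain homogenate, with or without saline perfusion. LC-MS/MS. t1/2, Vss and ratios from noncompartmental analysis of pooled composite concentrations.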

[7] = Terminal half life in non-perfused Sprague-Dawley rat plasma at 30 mg/kg, iv; type: ADME, organism-based; parameters: dose 30 mg/kg, route intravenous; details: read-out: beta t1/2 (converted)
Summary of the method: as §2

[8] = tested on: Brain; test: Ratio of AUC (0 to infinity) after iv dose to AUC (0 to 8 hrs) after po dose in perfused Sprague-Dawley rat brain at 1000 mg/kg; type: ADME, organism-based; parameters: dose 1000 mg/kg, route oral; details: in vivo
Summary of the method: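 Sprague-Dawley rats, nonfasted. i.v.: 30 mg/kg in 0.9% NaCl pH 4.0, slow tail-vein injection, sampled at 5 min and 0.25–8 h. Oral gavage: 1,000 mg/kg free base, sampled 1–8 h. Four or five rats per time point, with cardiac blood and cisterna magna CSF. Brains taken with or without saline transcardial perfusion (oral study perfused). LC-MS/MS. AUC by noncompartmental analysis of pooled composite data.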

[9] = Cmax in perfused Sprague-Dawley rat brain at 30 mg/kg, iv; type: ADME, organism-based; parameters: dose 30 mg/kg, route intravenous
Summary of the method: (§3)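 Nonfasted adult rats received 30 mg/kg in aqueous 0.9% NaCl (pH 4.0) by slow tail-vein injection over 20–30 s. Groups were sampled at 5 min and 0.25, 0.5, 1, 2, 4 and 8 h, with 4–5 rats per time point, under terminal isoflurane. Blood was taken by heart puncture and CSF from the cisterna magna. Brains were homogenized either unperfused or after transcardial saline perfusion. Samples were assayed by LC-MS/MS, and pooled composite data were analyzed noncompartmentally.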

[10] = tested on: Plasma; test: AUC (0 to 8 hrs) after iv dose in perfused Sprague-Dawley rat plasma at 30 mg/kg; details: in vivo
[11] = […] of Spodoptera frugiperda Sf9 cells over expressing human MRP1; type: ADME, cell-based
Summary of the method: (§4)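 Membrane vesicles (20–50 µg) from insect cells expressing recombinant human BCRP1, MRP1 or MRP3 were prewarmed at 37°C. They were incubated for 60 s at 37°C with 14C-oseltamivir (3.8 µM) or OC (3.1 µM), with or without 5 mM ATP, in sucrose/KNO3/Mg(NO3)2/HEPES-Tris pH 7.4. The reaction was stopped with ice-cold buffer containing taurocholate, followed by rapid nitrocellulose filtration and scintillation counting. Determinations were in triplicate.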

[12] = Cmax in non-perfused Sprague-Dawley rat brain at 30 mg/kg, iv; type: ADME, organism-based; parameters: dose 30 mg/kg, route intravenous
Summary of the method: as §3

[13] = AUC (0 to 8 hrs) ratio in brain to plasma in perfused Sprague-Dawley rat at 1000 mg/kg, po; type: ADME, organism-based; parameters: dose 1000 mg/kg, route oral; details: brain and plasma, read-out: Ratio AUC
Summary of the method: as §1

[14] = Terminal half life in non-perfused Sprague-Dawley rat brain at 30 mg/kg, iv; type: ADME, organism-based; parameters: dose 30 mg/kg, route intravenous; details: read-out: beta t1/2 (converted)
Summary of the method: as §2

[15] = Terminal half life in perfused Sprague-Dawley rat plasma at 30 mg/kg, iv; type: ADME, organism-based; parameters: dose 30 mg/kg, route intravenous; details: read-out: beta t1/2 (converted)
Summary of the method: as §2

[16] = Cmax in perfused Sprague-Dawley rat plasma at 30 mg/kg, iv; type: ADME, organism-based; parameters: dose 30 mg/kg, route intravenous
Summary of the method: as §3

[17] = tested on: Plasma; test: AUC (0 to 8 hrs) after po dose in perfused Sprague-Dawley rat plasma at 1000 mg/kg; details: in vivo
[18] = Cmax in non-perfused Sprague-Dawley rat cerebrospinal fluid at 30 mg/kg, iv; type: ADME, organism-based; parameters: dose 30 mg/kg, route intravenous
Summary of the method: as §3

[19] = tested on: Cerebrospinal fluid; test: AUC (0 to 8 hrs) after iv dose in perfused Sprague-Dawley rat cerebrospinal fluid at 30 mg/kg; details: in vivo
[20] = AUC (0 to 8 hrs) ratio in cerebrospinal fluid to brain in perfused Sprague-Dawley rat at 1000 mg/kg, po; type: ADME, organism-based; parameters: dose 1000 mg/kg, route oral; details: in vivo
Summary of the method: as §1

[21] = Cmax in perfused Sprague-Dawley rat cerebrospinal fluid at 1000 mg/kg, po; type: ADME, organism-based; parameters: dose 1000 mg/kg, route oral
Summary of the method: as §1

[22] = Cmax in perfused Sprague-Dawley rat brain at 1000 mg/kg, po; type: ADME, organism-based; parameters: dose 1000 mg/kg, route oral
Summary of the method: as §1

[23] = Permeability from […] of Spodoptera frugiperda Sf9 cells over expressing human BCRP1; type: ADME, cell-based
Summary of the method: as §4

[24] = Cmax in perfused Sprague-Dawley rat cerebrospinal fluid at 30 mg/kg, iv; type: ADME, organism-based; parameters: dose 30 mg/kg, route intravenous
Summary of the method: as §3

[25] = Terminal half life in non-perfused Sprague-Dawley rat cerebrospinal fluid at 30 mg/kg, iv; type: ADME, organism-based; parameters: dose 30 mg/kg, route intravenous; details: read-out: beta t1/2 (converted)
Summary of the method: as §2

[26] = Permeability from […] of Spodoptera frugiperda Sf9 cells over expressing human MRP3; type: ADME, cell-based
Summary of the method: as §4

[27] = Cmax in non-perfused Sprague-Dawley rat plasma at 30 mg/kg, iv; type: ADME, organism-based; parameters: dose 30 mg/kg, route intravenous
Summary of the method: as §3

[28] = Terminal half life in perfused Sprague-Dawley rat cerebrospinal fluid at 30 mg/kg, iv; type: ADME, organism-based; parameters: dose 30 mg/kg, route intravenous; details: read-out: beta t1/2 (converted)
Summary of the method: as §2

[29] = Cmax in non-perfused Sprague-Dawley rat brain at 30 mg/kg, iv after 0.25 hrs; type: ADME, organism-based; parameters: dose 30 mg/kg, route intravenous
Summary of the method: as §3

[30] = AUC (0 to 8 hrs) ratio in cerebrospinal fluid to plasma in perfused Sprague-Dawley rat at 1000 mg/kg, po; type: ADME, organism-based; parameters: dose 1000 mg/kg, route oral; details: cerebrospinal fluid and plasma, read-out: Ratio AUC
Summary of the method: as §1

[31] = Prodrug conversion in 7 days old female rat brain S9 fractions assessed as conversion of oseltamivir to oseltamivir carboxylate; type: ADME, tissue-based
Summary of the method: (§5)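 S9 from brain or liver (rat S9 made by homogenizing tissue in ~4 ml Tris-sucrose buffer per g, supernatant after 9,000 × g at 10°C; pooled human brain and liver S9 also used), protein by bicinchoninic acid assay. Oseltamivir: triplicate, 10 μM 14C-oseltamivir final, 1.0 mg S9 protein, 100 mM Tris-HCl pH 7.4, 30 min at 37°C, quenched with TCA-acetonitrile.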

[32] = AUC (0 to infinity) ratio in brain to plasma in perfused Sprague-Dawley rat at 30 mg/kg, iv; type: ADME, organism-based; parameters: dose 30 mg/kg, route intravenous; details: brain and plasma, read-out: Ratio AUC
Summary of the method: as §3

[33] = Prodrug conversion in human liver S9 fractions assessed as oseltamivir carboxylate generation rate assessed per mg of protein per min; type: ADME, subcellular, S9 fraction
Summary of the method: as §5

| AUC [1] | Cmax [2] | AUC [3] | AUC [4] | AUC [5] | half-life [6] | half-life [7] | Cmax [9] | AUC [10] | permeability [11] | Cmax [12] | Kp [13] | half-life [14] | half-life [15] | Cmax [16] | AUC [17] | Cmax [18] | AUC [19] | Ratio AUC [20] | Cmax [21] | SMILES | further results |
| --- | --- | --- | --- | --- | --- | --- | --- | --- | --- | --- | --- | --- | --- | --- | --- | --- | --- | --- | --- | --- | --- |
| 1940 | 49700 ng/mL | 128 | 305 | 687 | 0.478 h | 1.64 h | 605 ng/g | 33800 | impermeable | 1710 ng/g | 0.01 | 0.379 h | 1.69 h | 86300 ng/mL | 286000 | 227 ng/mL | 137 | 0.64 | 363 ng/mL | CCC(CC)O[C@@H]1C=C(C(=O)O)C[C@H](N)[C@H]1NC(C)=O [OSELTAMIVIR CARBOXYLATE] | Ratio AUC [8]: 3450; Cmax [22]: 641 ng/g; permeability [23]: impermeable; Cmax [24]: 249 ng/mL; half-life [25]: 0.342 h; permeability [26]: impermeable; Cmax [27]: 72300 ng/mL; half-life [28]: 0.382 h; Cmax [29]: 164 ng/g; Kp [30]: 0.007 |
| 7470 | 16300 ng/mL | 450 | 1160 | 1310 | 1.51 h | 1.35 h | 491 ng/g | 5330 | impermeable | 712 ng/g | 0.12 | 2.45 h | 1.59 h | 12500 ng/mL | 107000 | 897 ng/mL | 472 | 0.55 | 1120 ng/mL | CCOC(=O)C1=C[C@@H](OC(CC)CC)[C@H](NC(C)=O)[C@@H](N)C1 [OSELTAMIVIR] | Activity [31]: < 0.06%; Kp [32]: 0.21; Activity [33]: 119 pmol/s; AUC [8]: 13600 ng·h/g; Cmax [22]: 2310 ng/g; permeability [23]: impermeable; Cmax [24]: 921 ng/mL; half-life [25]: 0.813 h; permeability [26]: impermeable; Cmax [27]: 12000 ng/mL; half-life [28]: 0.812 h; Kp [30]: 0.07 |
